# In ChEMBL document CHEMBL3124923, “Isolation, structure elucidation, and biological activity of altersolanol P using Staphylococcus aureus fitness test based genome-wide screening” (2014):
# Activity calls are given as the source filed them. No cut-off for these calls is given here.
# Legend:
# Type in all cases: functional
# Staphylococcus aureus [1] = test: Antimicrobial activity against Staphylococcus aureus
# Staphylococcus aureus [2] = test: Antimicrobial activity against Staphylococcus aureus Smith MB 2865 after 20 hrs by 2-fold serial broth dilution method in presence of 50 % human serum; conditions: for MIC: Smith MB 2865, 20 h
# In short: (§1)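 MIC for each strain determined following the NCCLS (now CLSI) method, using 2-fold serial dilution of the compound. For the S. aureus Smith strain, MIC was also run with 50% human serum in the medium.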
# Candida albicans = test: Antimicrobial activity against Candida albicans MY 1055 after 20 hrs by 2-fold serial broth dilution method; conditions: MY 1055, 20 h; in short: as §1
# Pseudomonas aeruginosa = test: Antimicrobial activity against Pseudomonas aeruginosa
# Staphylococcus aureus [3] = test: Antimicrobial activity against Staphylococcus aureus Smith MB 2865 after 20 hrs by 2-fold serial broth dilution method; conditions: Smith MB 2865, 20 h; in short: as §1
# Escherichia coli [4] = test: Antimicrobial activity against Escherichia coli MB 5746 harboring envA/tolC gene after 20 hrs by 2-fold serial broth dilution method; conditions: MB 5746, 20 h
# In short: (§2)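 MIC read following the NCCLS (now CLSI) method, using 2-fold serial dilutions of test compound against each strain.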
# Streptococcus pneumoniae [5] = test: Antimicrobial activity against Streptococcus pneumoniae CL 2883 grown in iso sensitet medium after 20 hrs by 2-fold serial broth dilution method; conditions: CL 2883, 20 h; in short: as §1
# Enterococcus faecalis = test: Antimicrobial activity against vancomycin-sensitive Enterococcus faecalis CL 8516 after 20 hrs by 2-fold serial broth dilution method; conditions: CL 8516, 20 h; in short: as §2
# Escherichia coli [6] = test: Antimicrobial activity against wild-type Escherichia coli MB 2884 after 20 hrs by 2-fold serial broth dilution method; conditions: MB 2884, 20 h; in short: as §1
# Streptococcus pneumoniae [7] = test: Antimicrobial activity against Streptococcus pneumoniae CL 2883 grown in 2.5 % lysed horse blood medium after 20 hrs by 2-fold serial broth dilution method; conditions: CL 2883, 20 h; in short: as §1
# Haemophilus influenzae = test: Antimicrobial activity against Haemophilus influenzae MB 4572 after 20 hrs by 2-fold serial broth dilution method; conditions: MB 4572, 20 h; in short: as §1
# Bacillus subtilis = test: Antimicrobial activity against Bacillus subtilis MB 964 after 20 hrs by 2-fold serial broth dilution method; conditions: MB 964, 20 h; in short: as §1
MIC (Staphylococcus aureus [1]) [mg/L],MIC (Pseudomonas aeruginosa) [mg/L],SMILES,other results
12.5,12.5,COc1cc(O)c2c(c1)C(=O)C1=C(C2=O)[C@H](C)[C@@H](O)[C@@](C)(O)[C@@H]1O,
12.5,12.5,COc1cc(O)cc2c1C(=O)C1=C(C2=O)[C@@H](O)[C@](C)(O)[C@H](O)[C@H]1O,
12.5,12.5,COc1cc(O)cc2c1C(=O)C1=C(C2=O)[C@H](O)[C@](C)(O)[C@H](O)[C@H]1O,
12.5,12.5,COc1cc(O)c2c(c1)C(=O)C1=C(C[C@@H](O)[C@@](C)(O)[C@@H]1O)C2=O [ALTERSOLANOL C],
12.5,12.5,COc1cc(O)c2c(c1)C(=O)C1=C(C[C@H](O)[C@@](C)(O)[C@@H]1O)C2=O,

# The next lines start with the molecule.
SMILES,MIC (Staphylococcus aureus [1]) [mg/L],MIC (Pseudomonas aeruginosa) [mg/L],other results
COc1cc(O)c2c(c1)C(=O)[C@@H]1[C@H](C[C@@H](O)[C@@](C)(O)[C@@H]1O)[C@H]2O [ALTERSOLANOL K],12.5,12.5,Activity (Staphylococcus aureus [2]): Active; MIC (Candida albicans): 8 mg/L
COc1cc(O)c2c(c1)C(=O)C1=C(C[C@@H](O)[C@@](C)(O)C1)C2=O [ALTERSOLANOL B],12.5,12.5,
C[C@@]1(O)CCC2=C(C(=O)c3cccc(O)c3C2=O)[C@@H]1O,2,,MIC (Staphylococcus aureus [3]): 4 mg/L; MIC (Staphylococcus aureus [2]): > 64 mg/L; MIC (Candida albicans): 8 mg/L; MIC (Escherichia coli [4]): 32 mg/L; MIC (Streptococcus pneumoniae [5]): 4 mg/L; MIC (Enterococcus faecalis): 1 mg/L; MIC (Escherichia coli [6]): > 64 mg/L; MIC (Streptococcus pneumoniae [7]): 8 mg/L; MIC (Haemophilus influenzae): 2 mg/L; MIC (Bacillus subtilis): 2 mg/L
COc1cc(O)c2c(c1)C(=O)[C@H]1C[C@](C)(O)[C@H](O)C[C@@H]1[C@H]2O [ALTERSOLANOL J],12.5,12.5,
CC1(C)S[C@@H]2[C@H](NC(=O)Cc3ccccc3)C(=O)N2[C@H]1C(=O)O [PENICILLIN G],,,MIC (Staphylococcus aureus [3]): < 0.06 mg/L; MIC (Staphylococcus aureus [2]): 0.12 mg/L; MIC (Candida albicans): > 64 mg/L; MIC (Escherichia coli [4]): 8 mg/L; MIC (Streptococcus pneumoniae [5]): < 0.015 mg/L; MIC (Enterococcus faecalis): 4 mg/L; MIC (Streptococcus pneumoniae [7]): < 0.015 mg/L; MIC (Haemophilus influenzae): 0.06 mg/L; MIC (Bacillus subtilis): < 0.06 mg/L
COc1cc(O)c2c(c1)C(=O)C1=C(C2=O)[C@H](O)[C@H](O)[C@@](C)(O)[C@@H]1O,12.5,12.5,
COc1cc(O)c2c(c1)C(=O)C1=C(C2=O)[C@H](O)[C@@H](O)[C@@](C)(O)[C@@H]1O [ALTERSOLANOL A],12.5,12.5,
